Tests used:
Fibroblast = experiment: Incucyte cell viability with human fibroblast; assay type: toxicity, cell-based; settings: 10 µM, compound concentration 10 uM; further: filed as whole numbers so only -1 and 0 and 1 occur
U2OS = experiment: Multiplex assay against U2OS; assay type: toxicity, cell-based; settings: human
Procedure, shortened: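 At seeding, live cells were stained with Hoechst33342, BioTracker Green Microtubule Cytoskeleton Dye, MitoTracker Red and Annexin V Alexa Fluor 680. After compound addition they were imaged on a CQ1 microscope at 37°C and 5% CO2, and CellPathfinder machine-learning gating sorted them into Hoechst high-intensity objects or normal cells, with normal cells further split into healthy, pyknosed or fragmented nuclei and pyknosed cells into mitotic or apoptotic. Tubulin, mitochondrial-mass and membrane-permeability phenotypes are given as per cents of cells with healthy nuclei.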

[1] = 12 h, 1 µM, compound concentration 1 uM, replicate 1
[2] = 12 h, 1 µM, compound concentration 1 uM, replicate 2
[3] = 12 h, 10 µM, compound concentration 10 uM, replicate 1
[4] = 12 h, 10 µM, compound concentration 10 uM, replicate 2
[5] = 24 h, 1 µM, compound concentration 1 uM, replicate 1
[6] = 24 h, 1 µM, compound concentration 1 uM, replicate 2
[7] = 24 h, 10 µM, compound concentration 10 uM, replicate 1
[8] = 24 h, 10 µM, compound concentration 10 uM, replicate 2
[9] = 48 h, 1 µM, compound concentration 1 uM, replicate 1
[10] = 48 h, 1 µM, compound concentration 1 uM, replicate 2
[11] = 48 h, 10 µM, compound concentration 10 uM, replicate 1
[12] = 48 h, 10 µM, compound concentration 10 uM, replicate 2

## CN1C(=O)[C@@H](NC(=O)c2cc3ccccc3[nH]2)N=C(c2ccccc2)c2ccccc21 [DEVAZEPIDE]
Fibroblast; 0 h, replicate number 1, timepoint 0 hours
  Growth Rate: 0
Fibroblast; 18 h, replicate number 1, timepoint 18 hours
  Growth Rate: 1
Fibroblast; 24 h, replicate number 1, timepoint 24 hours
  Growth Rate: 1
U2OS; [1]
  Population Fragmented Nuclei (%): 12%
  Population Healthy Nuclei (%): 76%
  Population Hoechst High Intensity Objects (%): 7%
  Population Membrane Permeable-Phenotype (%): 3%
  Population Mitochondria Different-Phenotype (%): 17%
  Population Normal (%): 92%
  Population Pyknosed Nuclei (%): 11%
  Population Tubulin-Different-Phenotype (%): 21%
  Total Cell Count: 144
U2OS; [2]
  Population Apoptotic (%): 33%
  Population Fragmented Nuclei (%): 4%
  Population Healthy Nuclei (%): 85%
  Population Hoechst High Intensity Objects (%): 5%
  Population Membrane Permeable-Phenotype (%): 9%
  Population Mitochondria Different-Phenotype (%): 23%
  Population Mitotic Cells (%): 66%
  Population Normal (%): 94%
  Population Pyknosed Nuclei (%): 9%
  Population Tubulin-Different-Phenotype (%): 10%
  Total Cell Count: 68
U2OS; [3]
  Population Apoptotic (%): 52%
  Population Fragmented Nuclei (%): 11%
  Population Healthy Nuclei (%): 72%
  Population Hoechst High Intensity Objects (%): 6%
  Population Membrane Permeable-Phenotype (%): 21%
  Population Mitochondria Different-Phenotype (%): 45%
  Population Mitotic Cells (%): 47%
  Population Normal (%): 93%
  Population Pyknosed Nuclei (%): 15%
  Population Tubulin-Different-Phenotype (%): 70%
  Total Cell Count: 117
U2OS; [4]
  Population Apoptotic (%): 33%
  Population Fragmented Nuclei (%): 20%
  Population Healthy Nuclei (%): 75%
  Population Hoechst High Intensity Objects (%): 7%
  Population Membrane Permeable-Phenotype (%): 37%
  Population Mitochondria Different-Phenotype (%): 48%
  Population Mitotic Cells (%): 66%
  Population Normal (%): 92%
  Population Pyknosed Nuclei (%): 5%
  Population Tubulin-Different-Phenotype (%): 66%
  Total Cell Count: 65
U2OS; [5]
  Population Apoptotic (%): 31%
  Population Fragmented Nuclei (%): 10%
  Population Healthy Nuclei (%): 76%
  Population Hoechst High Intensity Objects (%): 5%
  Population Membrane Permeable-Phenotype (%): 1%
  Population Mitochondria Different-Phenotype (%): 14%
  Population Mitotic Cells (%): 68%
  Population Normal (%): 94%
  Population Pyknosed Nuclei (%): 13%
  Population Tubulin-Different-Phenotype (%): 12%
  Total Cell Count: 173
U2OS; [6]
  Population Apoptotic (%): 37%
  Population Fragmented Nuclei (%): 7%
  Population Healthy Nuclei (%): 82%
  Population Hoechst High Intensity Objects (%): 1%
  Population Membrane Permeable-Phenotype (%): 3%
  Population Mitochondria Different-Phenotype (%): 10%
  Population Mitotic Cells (%): 62%
  Population Normal (%): 98%
  Population Pyknosed Nuclei (%): 10%
  Population Tubulin-Different-Phenotype (%): 6%
  Total Cell Count: 79
U2OS; [7]
  Population Apoptotic (%): 87%
  Population Fragmented Nuclei (%): 22%
  Population Healthy Nuclei (%): 49%
  Population Hoechst High Intensity Objects (%): 6%
  Population Membrane Permeable-Phenotype (%): 29%
  Population Mitochondria Different-Phenotype (%): 29%
  Population Mitotic Cells (%): 12%
  Population Normal (%): 93%
  Population Pyknosed Nuclei (%): 27%
  Population Tubulin-Different-Phenotype (%): 47%
  Total Cell Count: 123
U2OS; [8]
  Population Apoptotic (%): 92%
  Population Fragmented Nuclei (%): 28%
  Population Hoechst High Intensity Objects (%): 7%
  Population Membrane Permeable-Phenotype (%): 19%
  Population Mitochondria Different-Phenotype (%): 45%
  Population Mitotic Cells (%): 7%
  Population Normal (%): 92%
  Population Pyknosed Nuclei (%): 22%
  Population Tubulin-Different-Phenotype (%): 51%
  Total Cell Count: 68
U2OS; [9]
  Population Apoptotic (%): 33%
  Population Fragmented Nuclei (%): 9%
  Population Healthy Nuclei (%): 82%
  Population Hoechst High Intensity Objects (%): 3%
  Population Membrane Permeable-Phenotype (%): 4%
  Population Mitochondria Different-Phenotype (%): 14%
  Population Mitotic Cells (%): 66%
  Population Normal (%): 96%
  Population Pyknosed Nuclei (%): 8%
  Population Tubulin-Different-Phenotype (%): 8%
  Total Cell Count: 231
U2OS; [10]
  Population Apoptotic (%): 50%
  Population Fragmented Nuclei (%): 8%
  Population Healthy Nuclei (%): 78%
  Population Hoechst High Intensity Objects (%): 1%
  Population Membrane Permeable-Phenotype (%): 5%
  Population Mitochondria Different-Phenotype (%): 18%
  Population Mitotic Cells (%): 50%
  Population Normal (%): 98%
  Population Pyknosed Nuclei (%): 12%
  Population Tubulin-Different-Phenotype (%): 16%
  Total Cell Count: 96
U2OS; [11]
  Population Apoptotic (%): 89%
  Population Fragmented Nuclei (%): 21%
  Population Healthy Nuclei (%): 37%
  Population Hoechst High Intensity Objects (%): 5%
  Population Membrane Permeable-Phenotype (%): 31%
  Population Mitochondria Different-Phenotype (%): 38%
  Population Mitotic Cells (%): 10%
  Population Normal (%): 94%
  Population Pyknosed Nuclei (%): 41%
  Population Tubulin-Different-Phenotype (%): 45%
  Total Cell Count: 124
U2OS; [12]
  Population Apoptotic (%): 92%
  Population Fragmented Nuclei (%): 24%
  Population Healthy Nuclei (%): 50%
  Population Hoechst High Intensity Objects (%): 13%
  Population Membrane Permeable-Phenotype (%): 55%
  Population Mitochondria Different-Phenotype (%): 55%
  Population Mitotic Cells (%): 7%
  Population Normal (%): 86%
  Population Pyknosed Nuclei (%): 24%
  Population Tubulin-Different-Phenotype (%): 58%
  Total Cell Count: 66
